Measured values of several laboratories.
Protocols differ between the studies behind these lines.
TNK1: Non-receptor tyrosine-protein kinase TNK1 (TNK1, Homo sapiens, UniProt Q13470)
HDAC6: Protein deacetylase HDAC6 (HDAC6, Homo sapiens, UniProt Q9UBN7)

For CNc1ncc2c(/C=C/C(=O)N3CCC(OC)CC3)nn(Cc3cccc(C(F)(F)F)c3)c2n1, the remaining activity was 105% (Dual specificity protein kinase TTK (TTK, Homo sapiens, UniProt P33981); enzyme activity, inhibitor, radiometric; 1 µM).
For Cc1cc(NC(=O)c2cccc(NC(=O)/C=C/CN(C)C)c2)ccc1Nc1nccc(-c2cccnc2)n1, the remaining binding was 57% (TNK1; binding, competition with immobilised ligand; 1 µM).
The remaining binding of C=CC(=O)N1CCC(COCC(=O)N2CCN(c3nc(-c4cnc(N)nc4C(F)F)nc(N4CCOC[C@@H]4C)n3)CC2)CC1 is reported as 100% (Serine/threonine-protein kinase MAK (MAK, Homo sapiens, UniProt P20794); binding, competition with immobilised ligand; 1 µM).
With Cc1cc([C@@H](C)Nc2ccccc2C(=O)O)c2nc(N3CCC(F)(F)CC3)c(C#N)c(=O)n2c1 the remaining binding was 100% (Serine/threonine-protein kinase PAK 2 (PAK2, Homo sapiens, UniProt Q13177); binding, competition with immobilised ligand; 1 µM).
For Cc1cc(OS(=O)(=O)Oc2cccc(C(C)C)c2)cc(C(=O)NO)c1, the inhibition was 58% (HDAC6; enzyme activity, inhibitor, fluorescence; 10 µM).
COc1cc(-c2cncc3c2CN(C)Cc2cc(N4CCNCC4)ccc2-3)cc(OC)c1OC has a remaining activity of 101% (Death-associated protein kinase 1 (DAPK1, Homo sapiens, UniProt P53355); enzyme activity, inhibitor; 1 µM).
Cc1c(OS(=O)(=O)Oc2ccc(Oc3ccccc3)cc2)cccc1C(=O)NO has an inhibition of 27% (HDAC6; enzyme activity, inhibitor, fluorescence; 10 µM).
With C=CC(=O)N1C[C@@H](n2nc(C#Cc3c(F)cc4c(ncn4C4CC4)c3F)c(C(N)=O)c2NC)C[C@@H]1COC the inhibition was 89.5% (TNK1; enzyme activity, inhibitor, mobility shift; 1 µM).
Cc1cc(OS(=O)(=O)Oc2ccc(C(C)(C)C)cc2)cc(C(=O)NO)c1 has an inhibition of 36% (HDAC6; enzyme activity, inhibitor, fluorescence; 10 µM).
CCc1nn(C)c2nc(-c3ccc(C(=O)O)cc3)nc(NCc3ccc(F)cc3)c12 has an inhibition of 42.1% (3',5'-cyclic-AMP phosphodiesterase 4D (PDE4D, Homo sapiens, UniProt Q08499); enzyme activity, inhibitor, radiometric; 10 µM).
The inhibition of Cc1c(OS(=O)(=O)Oc2ccc(C(C)(C)C)cc2)cccc1C(=O)NO is reported as 30% (HDAC6; enzyme activity, inhibitor, fluorescence; 10 µM).
Cc1ncsc1-c1ccc(CNC(=O)[C@@H]2C[C@@H](O)CN2C(=O)[C@@H](NC(=O)CCCCCCCCNC(=O)CN2CCN(C(=O)c3ccc(Nc4nc(C5CC5)cn5c(-c6cn[nH]c6)cnc45)c(F)c3)CC2)C(C)(C)C)cc1 has an inhibition of greater than 65% (TNK1; cell-free assay, competition with immobilised ligand; 1 µM).
